# From publication PMC7797712 (Medicinal Chemistry Research, 2021)
# What was measured:
# AML12HBV10 cells = experiment: Cytotoxicity assay in AML12HBV10 cells; assay type: cell-based, mouse
# Outline: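 Cells treated in tetracycline-free medium, as in the antiviral assay, with twofold serial dilution from 50 to 1.56 µM for 48 h. Viability checked by microscopy and measured by MTT. CC50 = concentration reducing viability by 50%.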
# [1] = test system: cytoplasmic HBV-DNA replication in AML12HBV10 cells; experiment: Antiviral assay in AML12HBV10 cells; assay type: cell-based, hepatitis B virus; details: for Anti-HBV potency compared with 27 (58031), in words: SAR statement of the text
# Outline: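 AML12-derived mouse hepatocyte line carrying a tetracycline-inducible, envelope-deficient HBV genome; seeded at 2 × 10^4 cells/well in tetracycline-free medium. Next day, mock or twofold serial dilution (10 to 0.08 µM) for 48 h. Cells lysed in Tris-HCl pH 7.5/EDTA/NaCl/1% NP-40. Half the lysate NaOH-denatured, neutralised, dot-blotted and hybridised with 32P-labelled HBV minus-strand riboprobe. Phosphorimager quantification; EC50 = concentration reducing HBV DNA by 50%.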
# HBV core protein = HBV core protein (Hepatitis B virus genotype D subtype ayw, UniProt P03146); experiment: Western blot assay of HBV core protein dephosphorylation in AML12HBV_DE11 cells; assay type: cell-based; details: 30 h, ENAN-34017 2 µM, Bay 41-4109 2 µM, entecavir 1 µM
# Outline: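 Controls: cells kept with tetracycline, or tetracycline-free and mock treated. Test cells tetracycline-free, treated 30 h, then lysed in LDS loading buffer and boiled 100 °C for 20 min. Run on 12% Bis-Tris gel in MOPS buffer, transferred to PVDF. Hyper-phosphorylated and dephosphorylated/hypophosphorylated core protein detected by western blot; β-actin loading control.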
# [2] = test system: HBV replication in HepDES19 cells; experiment: Antiviral assay in HepDES19 cells; assay type: cell-based; details: Hepatitis B virus, HepDES19, read-out: EC50, inhibition of HBV-DNA replication
# Outline: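 HepG2-derived line with a tetracycline-inducible, envelope-deficient HBV genome; seeded in 24-well plates and kept tetracycline-free for 2 days. Then mock or twofold serial dilution for a further 4 days. Cytoplasmic HBV core DNA extracted and measured by qPCR. EC50 from regression on biologically triplicate experiments, two independent experiments.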
# Chain of HBV core protein (P03146 whole entry): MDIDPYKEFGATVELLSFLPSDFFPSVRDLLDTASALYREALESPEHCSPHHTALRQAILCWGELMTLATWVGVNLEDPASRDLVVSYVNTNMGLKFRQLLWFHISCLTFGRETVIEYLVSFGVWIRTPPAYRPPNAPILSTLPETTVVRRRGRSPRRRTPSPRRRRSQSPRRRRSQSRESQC
smiles,measurement,setting,value
"O=C1CCN(C(=O)Nc2ccc(F)c(Cl)c2)CN1Cc1ccc(F)cc1F [Compound 27, N-(3-chloro-4-fluorophenyl)-3-(2,4-difluorobenzyl)-4-oxotetrahydropyrimidine-1(2H)-carboxamide]",Cytotoxicity at 50 μM,AML12HBV10 cells,no cytotoxicity
same,EC50 (50% inhibitory concentration of cytoplasmic HBV-DNA replication),"[1]; AML12HBV10 cells, 48 h treatment, dot-blot hybridization",submicromolar
same,Potency increase relative to 21,"[1]; AML12HBV10 cells, EC50 ratio",fourfold potency increase
same,EC50,"[1]; Hepatitis B virus, AML12HBV10, 48 h, read-out: EC50 (50% inhibitory concentration of cytoplasmic HBV-DNA replication)",520 nM
same,Effect on Cp dephosphorylation,HBV core protein,inhibited Cp dephosphorylation
same,EC50,[2],840 nM
"Cc1ccc(S(=O)(=O)NC2CN(C(=O)Nc3ccc(F)c(Cl)c3)CN(Cc3ccc(F)cc3F)C2=O)cc1 (stereo not drawn) [Compound 54, N-(3-chloro-4-fluorophenyl)-3-(2,4-difluorobenzyl)-5-(4-methylphenylsulfonamido)-4-oxotetrahydropyrimidine-1(2H)-carboxamide]","Anti-HBV potency compared with 27 (58031), in words",[1]; AML12HBV10 cells,comparable or slightly better potencies
"C=CC(=O)NC1CN(C(=O)Nc2ccc(F)c(Cl)c2)CN(Cc2ccc(F)cc2F)C1=O (stereo not drawn) [Compound 55, 5-acrylamido-N-(3-chloro-4-fluorophenyl)-3-(2,4-difluorobenzyl)-4-oxotetrahydropyrimidine-1(2H)-carboxamide]","Anti-HBV potency compared with 27 (58031), in words",[1]; AML12HBV10 cells,comparable or slightly better potencies
"C=C1[C@H](CO)[C@@H](O)C[C@@H]1n1cnc2c(=O)[nH]c(N)nc21 [entecavir, reference compound]",Effect on Cp dephosphorylation,HBV core protein,did not affect Cp dephosphorylation
